Source: PubChem BioAssay (several laboratories)
Yeast lifespan up: yeast lifespan extension; inhibition of the nicotinamide effect, % at 10 µM; 0.68% of 130,000 active; S. cerevisiae growth with nicotinamide, OD615; deaD strain in restrictive glucose medium; AID 775;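 active = inhibition above a set limit, placed 3 SD over the median of all compounds, cut at about 26% in these data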;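 note: 0% = nicotinamide-treated wells and 100% = cells grown without nicotinamide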
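Assay system: engineered S. cerevisiae DeaD replicative-lifespan strain, galactose-grown log-phase cells; medium: restrictive CSMM-D dextrose medium; also added: nicotinamide, 1.5 mM, co-present with compound; schedule: 48 h compound exposure at 30 °C, humidified; detection: absorbance at 615 nm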
Ins promoter up: MIN6 insulin promoter up-regulation. MIN6 insulin promoter-GFP reporter, high-content imaging; hits give high values. z-score at 5 µM. 0.3% of 190,000 active. AID 1625;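 active = z-score above 3 at 5 µM with at least 500 cells counted in the well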
INS promoter inh: TRM-6 insulin promoter activity inhibition | TRM-6 cells, insulin promoter-eGFP reporter, imaging; reporter expression induced with tamoxifen | inhibition, % at 2 µM | 0.9% of 130,000 active | AID 1273;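 active = inhibition above the mean plus 3 SD, with well images judged a real hit on visual review, cut at about 60% in these data, passing the limit was not always enough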
BB579 growth dn: chemicals that inhibit yeast BB579 growth in restrictive medium (lifespan-shortening candidates) | S. cerevisiae BB579 growth, OD615, 48 h | inhibition, % at 10 µM | 0.51% of 140,000 active;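 active = inhibition above a set limit, 3 SD over the mean compound inhibition, cut at about 44% in these data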
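Assay system – yeast BB579 (DeaD) · Dosing – single compound dose of 10 µM, 0.25% DMSO final · Detection – OD615 turbidity measurement · Buffer or medium – CSMM-D restrictive synthetic medium containing dextrose (glucose) · Benchmarks – positive control amphotericin B 10 µg/mL · Incubation – 48 h exposure, 30 °C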
RAM network inh: inhibitors of the yeast RAM network; S. cerevisiae dse1pr::URA3 reporter, 5-FOA growth OD615, 2 d; analog-sensitive cbk1-as2 kinase mutant strain; inhibition, % at 50 µM; 1.8% of 190,000 active;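 active = inhibition above a set limit, 3 SD over mean compound inhibition, cut at about 8.4% in these data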;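 note: 0% = DMSO-only wells with no growth and 100% = 10 µM 1-NA-PP1 full growth; inhibition rescues growth on 5-FOA so higher OD means more RAM inhibition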
Numbers without * were called inactive. Shown are actives, neighbours in structure and some others; about 3.1% of the full set was active somewhere.

For CN(C)c1ccc(/C=N/NC(=O)COc2ccccc2)cc1 the results were Ins promoter up 0.26 and RAM network inh 2.
C/C(CCc1oc2ccc(Br)cc2c1-c1ccc(C)o1)=N/O was read as Yeast lifespan up 1, Ins promoter up -0.38, INS promoter inh 25, BB579 growth dn -55 and RAM network inh 11*.
O=C(NCc1ccccc1)N[C@@H](Cc1c[nH]c2ccccc12)C(=O)O was read as Yeast lifespan up -1, Ins promoter up 0.47, INS promoter inh 75*, BB579 growth dn -37 and RAM network inh 1.
`COc1ccccc1Nc1nc(N)nc(CN2CCC(C)CC2)n1` gave Ins promoter up -0.12, INS promoter inh 8 and RAM network inh 0.
CCS(=O)(=O)N1CCC(c2nc(-c3ccc(C)cc3)no2)CC1 was read as Yeast lifespan up 60*, BB579 growth dn 2 and RAM network inh 0.
Screening Cn1c(=O)c2[nH]c(-c3ccccc3Cl)c(O)c2n(C)c1=O returned Yeast lifespan up -9, Ins promoter up -0.26, INS promoter inh 64*, BB579 growth dn -7 and RAM network inh 0.
Screening CC(=O)Nc1ccc(-c2nnc(SCC(=O)c3ccc4c(c3)Cc3ccccc3-4)n2C)cc1 returned Yeast lifespan up -8, INS promoter inh -11, BB579 growth dn -36 and RAM network inh 2.
Screening CCOc1ccccc1C(=O)N(C)Cc1cc2ccccc2[nH]c1=O returned Yeast lifespan up -30, Ins promoter up 1.1, INS promoter inh 14, BB579 growth dn -3 and RAM network inh 2.
O=c1c(-c2cccc([N+](=O)[O-])c2)[n+]([O-])c2ccccc2n1O was read as Ins promoter up 0.25.
For c1cc2c(cn1)cnc1cscc12 the results were Yeast lifespan up -6, Ins promoter up 0.65, INS promoter inh -14, BB579 growth dn 4 and RAM network inh 0.
For COCCn1c(SCc2nnc(-c3ccccc3)o2)nc2sc3c(c2c1=O)CCC3 the results were Yeast lifespan up -11, Ins promoter up 0.53, BB579 growth dn -20 and RAM network inh 3.
O=C(Nc1ccccc1Cl)OCc1cncs1 was read as Ins promoter up -1.2, INS promoter inh 67* and RAM network inh 1.
Screening Cc1cc(C)cc(SCc2noc(C(=O)NCc3ccccc3)c2C(=O)NCc2ccccc2)c1 returned Ins promoter up 1.1.
COc1ccc(C)cc1NC(=O)CSc1nnc(COc2ccc(Cl)cc2)n1Cc1ccco1 was read as Yeast lifespan up -9, Ins promoter up inconclusive, INS promoter inh -142, BB579 growth dn -28 and RAM network inh 9.7*.
For COc1ccc(OC)c(NC(=O)C(C)Oc2ccc(Br)cc2)c1 (configuration not stated) the results were Ins promoter up -0.01 and RAM network inh 3.
Screening CC(C)(C)S(=O)(=O)/C(C#N)=C/c1sccc1C1OCCO1 returned Ins promoter up 0.44.
Screening O=c1[nH]c2ccccc2n1Cc1ccccc1 returned Yeast lifespan up -10, Ins promoter up -0.25, BB579 growth dn 24 and RAM network inh 2.
`Cc1ccc(C(=O)NNC(=O)CCCN2C(=O)/C(=C/c3ccccc3Cl)SC2=S)cc1` gave Yeast lifespan up 2, Ins promoter up -0.29, INS promoter inh 63, BB579 growth dn -17 and RAM network inh 10*.
Screening CN(C)c1ccc(-n2cccc2/C=C/[N+](=O)[O-])cc1 returned Ins promoter up -0.12, INS promoter inh 23 and RAM network inh 5.
Screening COc1ccccc1-c1nc2ccccc2nc1-c1ccccc1OC returned Yeast lifespan up 4, Ins promoter up -0.04, BB579 growth dn -22 and RAM network inh 1.
Screening COc1ccc(CCNC(=S)N2CCC(Cc3ccccc3)CC2)cc1OC returned Ins promoter up -0.47, INS promoter inh 5 and RAM network inh 7.
Screening CC(Nc1ccc(Cl)cc1)c1cc(Cl)ccc1O (configuration not stated) returned INS promoter inh 26, BB579 growth dn 8 and RAM network inh -2.
`COC(=O)c1ccc(Oc2nc(C(N)=O)cc(-c3ccccc3)n2)cc1` gave Yeast lifespan up -27, INS promoter inh 61*, BB579 growth dn -57 and RAM network inh 2.
CCOC(=O)C(=NC(C)CC)NNc1cccc(C(F)(F)F)c1 (configuration not stated) was read as Yeast lifespan up -3, Ins promoter up -0.32, INS promoter inh 54, BB579 growth dn -12 and RAM network inh 0.
O=[N+]([O-])c1ccc(-c2cnc(SCc3ccccc3Cl)[nH]2)cc1 was read as Yeast lifespan up -25, Ins promoter up -0.49, INS promoter inh -3, BB579 growth dn -16 and RAM network inh 0.
CSCCC(NS(=O)(=O)c1ccc(Cl)cc1)C(=O)OCC(=O)N(C(C)C)C(C)C (configuration not stated) was read as Yeast lifespan up -2, Ins promoter up 0.8, INS promoter inh -22, BB579 growth dn -31 and RAM network inh 1.
O=C(CCc1nnc(CCCCc2ccccc2)o1)NCc1cc(F)ccc1F was read as Ins promoter up -0.01 and RAM network inh 11*.
For CCN(c1ccccc1)S(=O)(=O)c1cc(C(=O)O)ccc1C the results were Yeast lifespan up -8, Ins promoter up -0.47, INS promoter inh -24, BB579 growth dn -13 and RAM network inh 1.
Screening NC(N)=NS(=O)(=O)c1ccc(NC(=S)NC(=O)c2ccc3c(c2)OCO3)cc1 returned Ins promoter up 0.9, INS promoter inh -58 and RAM network inh 9.1*.
For CCc1cc(/C(Cc2ccccn2)=N\Nc2ccccc2)c(O)cc1O the results were Ins promoter up -1.3 and RAM network inh 0.
`C=CCNC(=O)C(=O)c1cccn1-c1ccsc1C(=O)OC` gave Yeast lifespan up 1, Ins promoter up -0.22, INS promoter inh 0, BB579 growth dn -37 and RAM network inh 0.
`CCOc1ccc(CNC(=O)CCn2c(=O)oc3ccccc32)cc1` gave Yeast lifespan up -4, Ins promoter up 3.4*, INS promoter inh -6, BB579 growth dn -51 and RAM network inh 3.
Screening c1cc2c(cc1C1CCCCC1)c1c3n2CCCNC3CCC1 (configuration not stated) returned Ins promoter up inconclusive, INS promoter inh -67, BB579 growth dn 68* and RAM network inh -1.
`O=C(CSc1ncn[nH]1)NCc1ccccc1` gave Yeast lifespan up -7, Ins promoter up 5.4*, INS promoter inh -8, BB579 growth dn -28 and RAM network inh 1.
Screening Cc1cc(NS(=O)(=O)c2ccc(CC(C)C)cc2)no1 returned Yeast lifespan up 50*, Ins promoter up -0.2, INS promoter inh -33, BB579 growth dn -39 and RAM network inh 0.
For Cc1nc(SCc2ccccc2F)c2cnn(-c3ccccc3)c2n1 the results were Ins promoter up -1.4, INS promoter inh -20 and RAM network inh 11*.
COc1cc(/C=C/C(=O)c2c(O)cc(C)oc2=O)cc(OC)c1O was read as Yeast lifespan up 56*, Ins promoter up 0.24, INS promoter inh 7, BB579 growth dn -17 and RAM network inh 0.
